PubChem BioAssay AID488974 (NMMLSC, 2010)
Calls of active or inactive are those of the source.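 How the source made its calls: active means ratio of toxic midpoint dose to chemo-reversal midpoint dose above 10, among compounds with toxic midpoint under 15 µM; inactive means the rest.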

Test system: Igrove/Jurkat-DNR chemoreversal, trypan blue viability, 7 d
Assay: chemoreversal in ABCG2 cells, dose response, ABC transporter inhibitor project, paired ABCB1 counter-screen, SAR hit validation (AID 488974)
Details: for CC50: measured here: toxicity in resistant cells alone
Outline: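 System: drug-resistant human Igrove (ABCG2 arm) and Jurkat/DNR (ABCB1 counterscreen) cells / Quantity: 100,000 cells/mL / Also added: fixed selective agents mitoxantrone (Igrove) and daunorubicin (Jurkat/DNR) / Doses: test compound dose series spanning 0.1–100 µM / Incubation: compound exposure over 7 days / Signal: trypan blue exclusion with cell counting by light microscopy / Measure: chemo-reversal 50% viability concentration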

Structure (SMILES)	EC50	CC50 [µM]
Cc1ccc(-c2cc3nc(-c4ccccc4)cc(N4CCN(C(=O)c5ccoc5)CC4)n3n2)cc1	0.45 µM	86
O=C(c1ccoc1)N1CCN(c2cc(-c3ccco3)nc3cc(-c4cccc(Cl)c4)nn23)CC1	1.38 µM (inactive)	10.8
COc1cccc(-c2cc(N3CCN(C(=O)c4ccoc4)CC3)n3nc(-c4cccc(OC)c4)cc3n2)c1	0.68 µM	> 100
Cc1cc(N2CCN(C(=O)c3ccco3)CC2)n2nc(-c3ccc(F)cc3)cc2n1	0.14 µM	40.4
COc1cc(OC)cc(-c2cc3nc(C)c(C)c(N4CCN(C(=O)c5ccoc5)CC4)n3n2)c1	0.95 µM	> 100
Cc1nc2cc(-c3cccc(Cl)c3)nn2c(N2CCN(C(=O)c3ccco3)CC2)c1C	0.17 µM	47.4
COc1ccc(-c2cc3nc(-c4ccccc4)cc(N4CCN(C(=O)c5ccccc5)CC4)n3n2)cc1	0.2 µM	82.6
O=C(C1CCCO1)N1CCN(c2c3c(nc4cc(-c5cccc(F)c5)nn24)CCCC3)CC1 (centres undefined)	0.2 µM	17.5
O=C(c1ccoc1)N1CCN(c2cc(-c3ccncc3)nc3cc(-c4cccc(Cl)c4)nn23)CC1	0.89 µM	57.8
O=C(c1ccco1)N1CCN(c2cc(-c3ccccc3)nc3cc(-c4cccc(Cl)c4)nn23)CC1	0.14 µM (inactive)	6
O=C(c1ccoc1)N1CCN(c2cc(-c3ccco3)nc3cc(-c4ccccc4)nn23)CC1	0.31 µM	18.3
COc1ccc(-c2[nH]nc3nc(N4CCN(C(=O)c5ccoc5)CC4)cc(C(F)(F)F)c23)cc1	0.46 µM (inactive)	1.31
O=C(c1ccoc1)N1CCN(c2cc(-c3cccnc3)nc3cc(-c4cccc(Cl)c4)nn23)CC1	0.02 µM (inactive)	5.77
O=C(c1ccco1)N1CCN(c2cc(Cc3ccccc3)nc3cc(-c4cccc(Cl)c4)nn23)CC1	1.38 µM (inactive)	10.5
Cc1nc2cc(-c3cccc(Cl)c3)nn2c(N2CCN(C(=O)c3ccoc3)CC2)c1C	0.6 µM	> 100
Cc1cc(N2CCN(C(=O)c3ccco3)CC2)n2nc(C)c(-c3ccccc3)c2n1	2.18 µM	22.3
COc1cccc(-c2cc3nc(-c4ccco4)cc(N4CCN(C(=O)c5ccoc5)CC4)n3n2)c1	1 µM	> 100
O=C(c1ccoc1)N1CCN(c2cc(-c3ccccc3)nc3cc(-c4ccncc4)nn23)CC1	1.5 µM	22.3
COc1ccc(-c2cc3nc(-c4ccccc4)cc(N4CCN(C(=O)c5ccsc5)CC4)n3n2)cc1	0.17 µM	30.6

Structure (SMILES)	EC50	CC50 [µM]
O=C(c1ccco1)N1CCN(c2c3c(nc4cc(-c5cccc(F)c5)nn24)CCCC3)CC1	0.39 µM (inactive)	5.77
Cc1cc(N2CCN(C(=O)c3ccco3)CC2)n2nc(-c3ccccc3)nc2n1	2.94 µM (inactive)	16.2
COc1cccc(-c2cc3nc(C)c(C)c(N4CCN(Cc5ccco5)CC4)n3n2)c1	0.09 µM	> 100
COc1ccc(-c2cc3nc(C)c(C)c(N4CCN(C(C)=O)CC4)n3n2)cc1	3.28 µM	81.7
Cc1nc2cc(-c3cccc(Cl)c3)nn2c(N2CCN(C(=O)c3ccsc3)CC2)c1C	0.49 µM (inactive)	14.9
Cc1nc2ncnn2c(N2CCN(C(=O)c3ccco3)CC2)c1Cc1ccccc1	10.1 µM (inactive)	> 100
Cc1nc2cc(-c3ccc(F)cc3)nn2c(N2CCN(C(=O)c3ccco3)CC2)c1C	0.12 µM (inactive)	5.33
COc1cccc(-c2cc3nc(C)c(C)c(N4CCN(C(=O)c5ccoc5)CC4)n3n2)c1	0.76 µM	> 100
O=C(c1ccco1)N1CCN(c2cc(-c3ccccc3)nc3cc(-c4cccc(F)c4)nn23)CC1	0.76 µM (inactive)	8.25
COc1ccc(-c2cc3nc(C)c(C)c(N4CCN(C(=O)c5ccco5)CC4)n3n2)cc1	1.44 µM (inactive)	10.5
O=C(Cc1ccccc1)N1CCN(c2cc(-c3ccccc3)nc3cc(-c4cccc(Cl)c4)nn23)CC1	0.6 µM	> 100
O=C(c1cccnc1)N1CCN(c2cc(-c3ccccc3)nc3cc(-c4cccc(Cl)c4)nn23)CC1	0.13 µM (inactive)	10.3
COc1ccccc1-c1cc2nc(-c3ccccc3)cc(N3CCN(C(=O)c4ccoc4)CC3)n2n1	0.49 µM (inactive)	6.5
COc1ccc(-c2cc3nc(-c4ccccc4)cc(N4CCN(C(=O)c5ccoc5)CC4)n3n2)cc1	0.38 µM	> 100
CC(=O)N1CCN(c2c(C)c(C)nc3cc(-c4cccc(F)c4)nn23)CC1	0.73 µM	> 100
COc1cccc(C(=O)N2CCN(c3cc(-c4ccccc4)nc4cc(-c5cccc(Cl)c5)nn34)CC2)c1	0.21 µM	> 101
O=C(c1ccncc1)N1CCN(c2cc(-c3ccccc3)nc3cc(-c4cccc(Cl)c4)nn23)CC1	0.15 µM	28.3
Cc1nc2cc(-c3ccc4c(c3)OCO4)nn2c(N2CCN(C(=O)c3ccoc3)CC2)c1C	1.63 µM	> 100
